Screening data (PubChem BioAssay)
Hsp70 activator = Hsp70 transcriptional activators, primary screen, cell-based, HeLa, Hsp70 promoter luciferase, luminescence, 10 µM; HeLa Hsp70 promoter luciferase reporter; scaled: vehicle 0, proteasome-inhibitor control 100%; 200,000 compounds, 0.04% hits; activation, % at 10 µM;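 active means activation above the mean across all tested compounds plus 3 SD, cutoff set per campaign, cut at about 5.5% in these data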;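 further: 100% = MG132 at 30 µM as the positive control and 0% = DMSO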
Dynein cargo inh = inhibitors of GR-EGFP nuclear translocation, primary screen, dynein cargo transport inhibitor project, imaging, high-content, 3617.4 mouse cells; 220,000 compounds, 0.47% hits; test concentration mostly 20 µM; stimulated with dexamethasone, 1 µM; hits give low values; z-score, hits read low;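 active means plate z-score of nuclear minus cytoplasmic receptor signal below a set negative limit, without overly bright fluorescence or cell loss, cut at about -3.5 in these data, passing the limit was not always enough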;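 further: z-score of nuclear minus cytoplasmic ring GR-EGFP intensity difference per well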
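Buffer or medium: tet-free, stripped-serum medium; Also added: dexamethasone, 1.0 µM final; Technique: high-content fluorescence imaging after fixation; Times: 48 h induction, 1 h compound, 30 min dex at 37 °C; Read-out: per-cell GR-EGFP intensity, nucleus versus surrounding cytoplasmic ring, well-averaged.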
EP2 modulator = EP2 receptor modulators, cAMP readout, primary screen, cell-based, HTRF cAMP, PGE2 stimulation. EP2-expressing cells, cAMP HTRF FRET, PGE2 co-stimulation. induction, % at 25 µM. 260,000 compounds, 0.83% hits;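 active means compounds whose cAMP rise, as percent of the full-agonist control response, exceeds 60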;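 further: rat C6 glioma line stably carrying human EP2 under a CMV promoter; the protocol text gives 20 µM as final concentration; 100% = response of wells given 1 µM PGE2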
Target sequence (P43116 whole entry, looked up): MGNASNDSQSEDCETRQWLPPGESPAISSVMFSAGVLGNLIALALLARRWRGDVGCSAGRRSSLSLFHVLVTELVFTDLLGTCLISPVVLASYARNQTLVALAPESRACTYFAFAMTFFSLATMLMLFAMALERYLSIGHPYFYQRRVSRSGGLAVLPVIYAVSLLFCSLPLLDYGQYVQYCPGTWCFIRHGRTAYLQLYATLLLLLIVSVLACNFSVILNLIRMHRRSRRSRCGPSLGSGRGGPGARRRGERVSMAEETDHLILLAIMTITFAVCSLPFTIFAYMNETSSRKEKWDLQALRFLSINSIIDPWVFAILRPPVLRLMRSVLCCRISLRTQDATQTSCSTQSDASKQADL
PGE2 EP2 inh = human EP2 receptor antagonists, primary screen, TR-FRET cAMP, C6 glioma cells; Prostaglandin E2 receptor EP2 subtype (Homo sapiens), P43116; C6 glioma cells expressing human EP2; cells stimulated with saturating PGE2; inhibition, % at 25 µM; 260,000 compounds, 0.52% hits; AID 1422, 2008;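 active means percent inhibition above 40 after rounding to a whole number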;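 further: rat C6 glioma host cells with rolipram phosphodiesterase inhibitor present; the protocol text gives 20 µM as final concentration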
Dynein confirm = dynein cargo transport inhibitors, GR-EGFP translocation, confirmation, imaging, high-content imaging, GR-EGFP cells | shares compounds with Dynein cargo inh | 3617.4 GR-EGFP nuclear translocation imaging, dexamethasone-induced | calls only at 20 µM | 1,000 compounds, 69% hits | AID 463116, 2010;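 active means inhibition of receptor movement into the nucleus at or above a set limit in both runs, with normal cell brightness and cell count; inconclusive means limit reached in only one run, brightness and count normal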;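 further: dexamethasone at 1 µM final in well for 30 min; nuclear minus cytoplasmic GR-EGFP mean intensity difference in channel 2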
Numbers without * were called inactive; i = inactive; ? = inconclusive; . = no result shown; + = active, no number. Most compounds without a hit are left out; they make up all but 1.7% or so of the library.

SMILES | Hsp70 activator | Dynein cargo inh | EP2 modulator | PGE2 EP2 inh | Dynein confirm
Cc1cccc2cc3c(N)c(C(=O)N4CCc5ccccc54)sc3nc12 | 0 | -11 | 19 | 10 | i
Cc1sc2nc(C(C)C)n3c(=O)n(CC(=O)N4CCOCC4)nc3c2c1C | . | . | -32 | . | .
O=C1c2cccc3c([N+](=O)[O-])ccc(c23)C(=O)N1c1ccccn1 | 0 | 1.5 | -42 | 19 | .
COc1cccc(/C(O)=C/c2nc3ccc(C(=O)NCCc4ccc(Cl)cc4)cc3[nH]c2=O)c1 | 1 | -6.8 | -7 | 10 | +
CCCN(CCC)C(=O)c1cc([N+](=O)[O-])cc2c1-c1ccc([N+](=O)[O-])cc1C2=C(C#N)C#N | . | -4.6* | -59 | 15 | +
Cc1ccccc1-n1nnnc1Sc1nnnn1-c1ccccc1 | 1 | -5.1* | -5 | 8 | +
Cc1sc(NC(=O)c2sc3nc4c(C)cccc4cc3c2N)c(C#N)c1C | 0 | -4.9 | -14 | 12 | +
Cc1ccccc1NC(=O)COC(=O)c1ccc(S(C)(=O)=O)c([N+](=O)[O-])c1 | 0 | -4.4* | -38 | 9 | +
CN(C(=O)COC(=O)c1nc(Cl)c(Cl)c(Cl)c1Cl)C1CCS(=O)(=O)C1 (configuration not stated) | 0 | -4.6* | -38 | 8 | +
CCn1nc(C)cc1C(=O)Sc1cccc(Br)c1 | . | -4* | 23 | 11 | +
CC1=CC2=NC(=O)CC(C)(C(=O)NC(C)(C)CN3CCCC(C)C3)N2C=C1 (configuration not stated) | . | . | -3 | 2 | .
CCN1C/C(=C/c2ccc(N3CCOCC3)cc2)C(=O)/C(=C/c2ccc(N3CCOCC3)cc2)C1 | 0 | -3.6 | -1 | 7 | +
CN1CCN(C2=C(Cl)C(=O)C(c3cnc(N4CCCCC4)s3)=C(Cl)C2=O)CC1 | 0 | -4.7* | -57 | 104* | +
COc1ccc(C2CC(c3cccs3)=NN2c2ccc(C=O)cc2)cc1 (configuration not stated) | 0 | -9.6 | 24 | 8 | i
COc1ccc(-n2nc(C#N)c(Cl)cc2=O)cc1 | 0 | -5.9* | 4 | 6 | +
Cc1nc([N+](=O)[O-])c(Br)n1Cc1ccccc1 | . | -5.9* | -14 | 5 | +
Cc1ccc(NCCC(=O)c2ccco2)cc1 | . | . | -57 | 11 | .
Cc1ccc(N2C(=O)c3cccc4c(N)ccc(c34)C2=O)c2cccnc12 | . | -5.4* | 8 | 5 | ?
O=C(O)CCN1C(=O)/C(=C\c2ccc(-c3nc4ccccc4s3)o2)SC1=S | 0 | -4 | 11 | 12 | i
COc1ccc(NC(=O)C(Cl)=C(Cl)Cl)cn1 | 0 | -4.5* | -9 | 1 | +
CC(C)Cn1c([N+](=O)[O-])nc2c1c(=O)[nH]c(=O)n2C | . | -7.3* | -1 | 1 | +
O=C(NC1CCCC1)C(c1ccccc1)N(Cc1ccco1)C(=O)Cc1cccs1 (configuration not stated) | 0 | -0.44 | 55 | 11 | .
OC(CNCCc1ccc(C(F)(F)F)cc1)COc1ccc2ccccc2c1 (configuration not stated) | 0 | -4.8* | -77 | 14 | i
CCN(C(=O)c1coc(=O)c(Br)c1)c1ccc2c(c1)OCO2 | 0 | -4.8* | -62 | 9 | +
N#Cc1ccc(/C=C/C(=O)c2cccnc2)cc1 | 0 | -5* | -8 | 4 | +
SMILES | Hsp70 activator | Dynein cargo inh | EP2 modulator | PGE2 EP2 inh | Dynein confirm
Nc1nc(F)nc2c1ncn2[C@@H]1O[C@H](CO)[C@@H](O)[C@@H]1O | 0 | 1 | -26 | 34 | .
CCc1nc(N=C(N)N)nc2ccc(C)cc12 | . | . | 8 | 9 | .
CC(C(Sc1ccccc1N)c1ccccc1)[N+](=O)[O-] (configuration not stated) | . | -5.5* | -21 | 15 | +
CC1=C(C(=O)OC(C)C)C(c2ccccc2)C2=C(CC(C)(C)CC2=O)N1 (configuration not stated) | . | . | -3 | 11 | .
O=C(NC1CCCC1)C(c1ccc(F)cc1)N(Cc1ccc(Cl)cc1)C(=O)CCl (configuration not stated) | 0 | -3.7* | 11 | 8 | +
COc1ccc(/C=N/N(C(C)=O)c2nc(-c3ccc(C)cc3)cs2)cc1 | 0 | 1 | 37 | 9 | .
Cc1cccc(C2(c3cccc(C)c3)CC2C(=O)NCC2CCCO2)c1 (configuration not stated) | 0 | -0.093 | 35 | 3 | .
CC12CCC(c3nnc(SCc4ccccc4F)nc31)C2(C)C (configuration not stated) | . | . | 35 | 22 | .
CCN1CCCC1CNC(=O)C(=O)Nc1cccc(F)c1 (configuration not stated) | . | . | -30 | 4 | .
COc1ccc(-n2nnnc2SCC(=O)N2CCCC(C)C2)cc1 (configuration not stated) | . | . | -18 | 11 | .
CCC(=O)OCCNc1cc(Sc2nccn2C)c2nonc2c1[N+](=O)[O-] | 0 | -4.8* | 2 | 8 | ?
CCOC(=O)/C=C/C(=O)Nc1ccccc1-c1ccccc1NC(=O)/C=C/C(=O)OCC | 0 | -4.1* | -55 | 4 | +
COc1ccc2cc(C#N)c(SCC(=O)NCc3ccco3)nc2c1 | . | . | 41 | 31 | .
N#CCCS(=O)(=O)c1nnnn1-c1ccccc1 | 0 | -5* | . | 16 | ?
CCC(Sc1nnc(-c2ccncc2)n1C)C(=O)Nc1ccc(Cl)cc1 (configuration not stated) | . | . | -29 | 18 | .
Cc1cn([C@@H]2C[C@H](N=[N+]=[N-])[C@H](CO)O2)c(=O)[nH]c1=O | . | . | 16 | 7 | .
CC(C)COc1cc(=O)[nH]c(SCC(C)C)n1 | 0 | -4.2* | 24 | 6 | i
CCCCCn1c(Sc2ncccn2)nc2c1c(=O)[nH]c(=O)n2C | 0 | 0.075 | -1 | 7 | .
COc1ccc(C(c2c(C)[nH]n(C(N)=S)c2=O)C(C#N)C#N)cc1 (configuration not stated) | 0 | -4.1* | 23 | 12 | +
c1ccc(-c2ccc(-c3nccc4ccccc34)[nH]2)cc1 | . | -4.6 | -46 | 22 | i
CCC(CN1CCOCC1)NC(=O)Cc1c(C)oc2c1C(=O)CC(C)(C)C2 (configuration not stated) | . | . | -4 | 4 | .
Nc1ccccc1SSc1ccccc1N | . | 0.86 | -1 | 7 | .
COc1ccc(/C=C/C(=O)c2cc(Br)ccc2OC(=O)c2ccco2)cc1OC | -1 | -3.7* | 3 | 10 | +
Cc1ccc2[nH]c(=O)c(C(c3nnnn3C(C)(C)C)N(Cc3ccccc3)Cc3cccs3)cc2c1 (configuration not stated) | . | . | 15 | 4 | .
COC(=O)CSc1nc2c(c(-c3ccco3)c1C#N)CCCC2 | 0 | -0.84 | 46 | 22 | .
SMILES | Hsp70 activator | Dynein cargo inh | EP2 modulator | PGE2 EP2 inh | Dynein confirm
CCN(CC)c1ccc(/C=C/C(=O)c2ccc(Br)cc2)cc1 | 0 | -6.9 | -1 | 11 | +
O=C1NC(=O)/C(=C/c2ccc(-c3nc4ccccc4s3)o2)S1 | . | . | -56 | 15 | .
CC(C(=O)O)N1CCNC(=O)C1(C)C (configuration not stated) | . | . | 5 | 9 | .
CCCCNC1C(CC)C(CCC)C(C#N)(C#N)C1(C#N)C#N (configuration not stated) | 0 | -3.6* | 16 | 19 | +
COc1ccc(Nc2ccccc2N)cc1 | 0 | -5.1* | 29 | -2 | i
CCCCCn1c(-c2ccco2)nc2nc3ccccc3nc21 | 0 | -0.37 | 56 | . | .
CCc1c(C)sc(NC(=O)CN2CCC(O)(Cc3ccccc3)CC2)c1C(N)=O | . | . | -20 | 16 | .
